Data published in ChEMBL document CHEMBL4387702, “Design and synthesis novel di-carbonyl analogs of curcumin (DACs) act as potent anti-inflammatory agents against LPS-induced acute lung injury (ALI)” (Eur J Med Chem, 2019).
Calls of active or inactive are those of the source. The calls are words filed in the database; no cut-off is given here.

Tests used:
[1] = test system: RAW264.7; experiment: Inhibition of MAPK/NFkappaB in ICR mouse RAW264.7 cells assessed as reduction in LPS-induced TNFalpha production at 10 uM pretreated for 0.5 hrs followed by LPS challenge and measured after 24 hrs by ELISA relative to control; type: cell-based
[2] = test system: RAW264.7; experiment: Inhibition of LPS-induced ERK phosphorylation in ICR mouse RAW264.7 cells at 10 uM preincubated for 0.5 hrs followed by LPS challenge and measured after 30 mins by immunoblotting analysis; type: cell-based
Summary of the method: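 RAW 264.7 cells were pretreated with compound for 0.5 h and then stimulated with LPS for 30 min. Lysates were resolved on 10% or 12% SDS-PAGE and transferred to nitrocellulose. Membranes were blocked in TBS (pH 7.6) with 0.05% Tween 20 and 5% milk. Blots were probed for p-p38, p38, p-ERK, ERK, IκBα and GAPDH, detected with HRP secondaries and ECL.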

[3] = biological target: Transcription factor p65 (Mus musculus) (UniProt Q04207); experiment: Inhibition of LPS-induced NFkappaB p65 nuclear translocation in ICR mouse RAW264.7 cells preincubated for 0.5 hrs followed by LPS challenge and measured after 40 mins by DAPI staining-based immunofluorescence microscopic analysis; type: cell-based
Summary of the method: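 RAW 264.7 cells were pretreated with compound for 0.5 h, then given LPS for 40 min (methods) or 45 min (legend). Cells were fixed with 4% paraformaldehyde and permeabilized in methanol. Anti-p65 (1:200) was applied overnight at 4 °C, then PE-conjugated secondary (1:200) for 2 h. Nuclei were stained with DAPI and cells viewed by fluorescence microscopy.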

[4] = test system: RAW264.7; experiment: Inhibition of MAPK/NFkappaB signaling in ICR mouse RAW264.7 cells assessed as reduction in LPS-induced IL1beta mRNA expression pretreated for 0.5 hrs followed by LPS challenge and measured after 40 mins by TRIZOL reagent-based RT-qPCR analysis; type: cell-based
Summary of the method: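 RAW 264.7 cells were pretreated with compound for 0.5 h and then activated with LPS. Values were normalized to actin and expressed relative to the LPS group.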

[5] = AUC (0 to infinity) in Sprague-Dawley rat at 5 mg/kg, iv by UHPLC-MS/MS analysis; type: ADME, organism-based; parameters: dose 5 mg/kg, route intravenous, time infinity; conditions: in vivo
Summary of the method: (§1)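 Male Sprague-Dawley rats (250 ± 20 g) fasted overnight with free access to water, n = 5 per route. Intravenous dose was 5 mg/kg; the intragastric dose is printed as 20 mg/kg in the methods and 50 mg/kg in the table. Tail blood was taken at 0.083, 0.25, 0.5, 1, 2, 4, 6, 9, 12 and 24 h. Samples were centrifuged (12000 rpm, 10 min), deproteinized with 2 volumes of acetonitrile, re-centrifuged and quantified by UHPLC-MS/MS.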

[6] = MRT (0 to t) in Sprague-Dawley rat at 50 mg/kg, po by UHPLC-MS/MS analysis; type: ADME, organism-based; conditions: in vivo; summary of the method: as §1
[7] = MRT (0 to infinity) in Sprague-Dawley rat at 5 mg/kg, iv by UHPLC-MS/MS analysis; type: ADME, organism-based; conditions: in vivo; summary of the method: as §1
[8] = Half life in Sprague-Dawley rat at 5 mg/kg, iv by UHPLC-MS/MS analysis; type: ADME, organism-based; conditions: in vivo; summary of the method: as §1
[9] = Tmax in Sprague-Dawley rat at 50 mg/kg, po by UHPLC-MS/MS analysis; type: ADME, organism-based; conditions: in vivo
Summary of the method: (§2)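 Male SD rats (250 ± 20 g), fasted overnight with water ad libitum, dosed intravenously or intragastrically, n = 5. Tail blood taken at 0.083, 0.25, 0.5, 1, 2, 4, 6, 9, 12 and 24 h post-dose and centrifuged 12000 rpm, 10 min. Supernatant mixed with 2 volumes acetonitrile, vortexed and re-centrifuged. Drug measured by UHPLC-MS/MS; PK parameters derived from time-concentration data.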

[10] = Tmax in Sprague-Dawley rat at 5 mg/kg, iv by UHPLC-MS/MS analysis; type: ADME, organism-based; conditions: in vivo; summary of the method: as §2
[11] = Apparent volume of distribution during terminal phase in Sprague-Dawley rat at 5 mg/kg, iv by UHPLC-MS/MS analysis; type: ADME, organism-based; conditions: in vivo; summary of the method: as §1
[12] = Cmax in Sprague-Dawley rat at 50 mg/kg, po by UHPLC-MS/MS analysis; type: ADME, organism-based; parameters: dose 50 mg/kg, route oral; conditions: in vivo; summary of the method: as §1
[13] = Cmax in Sprague-Dawley rat at 5 mg/kg, iv by UHPLC-MS/MS analysis; type: ADME, organism-based; parameters: dose 5 mg/kg, route intravenous; conditions: in vivo; summary of the method: as §1
[14] = test system: Mus musculus; experiment: Antiinflammatory activity in C57BL/6 mouse model of LPS-induced acute lung injury assessed as reduction of pathological lesions in lung tissue at 10 mg/kg, ip administered daily for one week prior to LPS challenge and measured after 6 hrs by hematoxylin and eosin staining-based light microscopic analysis; type: functional, organism-based
Summary of the method: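 Lungs were taken 6 h after intratracheal LPS (5 mg/kg) from C57BL/6 mice pretreated at 10 mg/kg i.p. daily for one week. Tissue was fixed, embedded in paraffin, sectioned at 5 µm and stained with H&E. Injury features examined were edema, congestion, septal thickening, infiltration and tissue destruction, assessed by light microscopy.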

[15] = test system: Mus musculus; experiment: Antiinflammatory activity in C57BL/6 mouse model of LPS-induced acute lung injury assessed as reduction of F4/80 macrophage level in lung tissue at 10 mg/kg, ip administered daily for one week prior to LPS challenge measured after 6 hrs by hematoxylin staining-based immunohistochemistry method; type: functional, organism-based
Summary of the method: (§3)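 Lungs came from C57BL/6 mice dosed at 10 mg/kg i.p. daily for one week, then given intratracheal LPS 5 mg/kg and harvested at 6 h. Tissue was paraffin-embedded and cut into 5 µm sections. Antigen retrieval used microwaving in 0.01 mol/L citrate (pH 6.0), then 3% H2O2 in methanol for 30 min. Sections took LY-6G or F4/80 primary antibody overnight at 4 °C, secondary at 1:200, DAB development and hematoxylin counterstain.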

[16] = test system: Mus musculus; experiment: Antiinflammatory activity in C57BL/6 mouse model of LPS-induced acute lung injury assessed as reduction of LY-6G neutrophil level in lung tissue at 10 mg/kg, ip administered daily for one week prior to LPS challenge and measured after 6 hrs by hematoxylin staining-based immunohistochemistry method; type: functional, organism-based; summary of the method: as §3
[17] = test system: Mus musculus; experiment: Antiinflammatory activity in C57BL/6 mouse model of LPS-induced acute lung injury assessed as reduction in TNF-alpha mRNA expression in lung tissue at 10 mg/kg, ip administered daily for one week prior to LPS challenge and measured after 6 hrs by TRIZOL reagent-based RT-qPCR analysis; type: functional, organism-based
Summary of the method: (§4)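 Mouse ALI model with eight C57BL/6 mice per group. Compound was given at 10 mg/kg i.p. daily for one week; controls received 0.9% saline. LPS was instilled intratracheally at 5 mg/kg. Mice were euthanized with chloral hydrate 6 h later and lungs collected. Lung mRNA for each target was quantified by real-time qPCR.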

[18] = test system: Mus musculus; experiment: Antiinflammatory activity in C57BL/6 mouse model of LPS-induced acute lung injury assessed as reduction in IL-6 mRNA expression in lung tissue at 10 mg/kg, ip administered daily for one week prior to LPS challenge and measured after 6 hrs by TRIZOL reagent-based RT-qPCR analysis; type: functional, organism-based; summary of the method: as §4
[19] = test system: Mus musculus; experiment: Antiinflammatory activity in C57BL/6 mouse model of LPS-induced acute lung injury assessed as reduction in lung wet/dry ratio at 10 mg/kg, ip administered daily for one week prior to LPS challenge and measured after 6 hrs; type: functional, organism-based
Summary of the method: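 C57BL/6 mice (eight per group) received 10 mg/kg i.p. daily for one week; vehicle was 0.9% saline. They were then challenged with intratracheal LPS at 5 mg/kg and sacrificed 6 h later. Endpoints were lung wet/dry weight ratio and total and neutrophil cell counts in BALF, reported as mean ± SEM, n = 6.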

Chain of Transcription factor p65 (Mus musculus) (Q04207 whole entry): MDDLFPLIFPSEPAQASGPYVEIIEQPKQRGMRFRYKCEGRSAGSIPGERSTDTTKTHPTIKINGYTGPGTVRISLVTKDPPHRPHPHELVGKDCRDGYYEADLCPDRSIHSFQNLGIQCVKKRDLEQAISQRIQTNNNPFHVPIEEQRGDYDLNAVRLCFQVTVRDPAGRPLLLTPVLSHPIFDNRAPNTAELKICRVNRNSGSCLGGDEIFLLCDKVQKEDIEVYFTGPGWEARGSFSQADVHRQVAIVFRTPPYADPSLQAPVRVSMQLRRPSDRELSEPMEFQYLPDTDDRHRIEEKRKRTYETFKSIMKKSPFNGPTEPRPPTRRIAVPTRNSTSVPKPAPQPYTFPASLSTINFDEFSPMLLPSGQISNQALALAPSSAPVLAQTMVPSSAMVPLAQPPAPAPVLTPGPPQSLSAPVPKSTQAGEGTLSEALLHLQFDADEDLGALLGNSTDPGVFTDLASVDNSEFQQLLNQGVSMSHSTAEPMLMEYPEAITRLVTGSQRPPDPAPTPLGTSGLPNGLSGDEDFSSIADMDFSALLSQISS

Row | inhibition [3] | AUC [5] [µg·h/L] | MRT last [6] [h] | MRT [7] [h] | t1/2 [8] [min] | Tmax [9] [h] | Tmax [10] [min] | Vz/F [11] [L/kg] | Cmax [12] [ng/mL] | Cmax [13] [µg/L] | SMILES | inhibition [1] [%] | inhibition [2] | inhibition [4] | Activity [14] | Activity [15] | Activity [16] | Activity [17] | Activity [18] | Activity [19]
1 | Active | 122.4 | 7.8 | 19.9 | 12 | 3.3 | 6 | 59.5 | 113 | 16.4 | COc1cc(/C=C/C(=O)N2CCC/C(=C\c3cc(OC)c(OC)c(OC)c3)C2=O)ccc1OC(C)=O | 90.9 to 92.5 | Active | Active | Active | Active | Active | Active | Active | –
2 | Active | – | – | – | – | – | – | – | – | – | COc1cc(/C=C/C(=O)N2CCC/C(=C\c3cc(OC)c(OC)c(OC)c3)C2=O)ccc1O | 90.9 to 92.5 | Active | Active | Active | Active | Active | Active | Active | Active
